# Assays:
# [1] = target: T1, Calcitonin gene-related peptide type 1 receptor (Homo sapiens, UniProt O60894+Q16602); experiment: Affinity against human calcitonin gene related peptide receptor (1 uM) expressed in SK-N-MC cells using [125I]-CGRP as radioligand after 180 minutes of incubation at pH 7.40; type: cell-based
# How it was run: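 SK-N-MC cell membranes, frozen at -80 °C in Tris/BSA/bacitracin buffer, then diluted 1:10 in assay buffer (50 mM Tris, 150 mM NaCl, 5 mM MgCl2, 1 mM EDTA, pH 7.40). Filtered, gamma counted, nonspecific binding with 1 μM human α-CGRP. IC50 by one-site nonlinear regression; at least three experiments in triplicate.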
# [2] = target: Calcitonin gene-related peptide type 1 receptor (Rattus norvegicus, UniProt Q63118); experiment: Affinity against calcitonin gene related peptide receptor (1 uM) in rat spleen using [125I]CGRP as radioligand after 180 minutes of incubation at pH 7.40; type: tissue-based
# How it was run: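 Membrane homogenates of marmoset or rat spleen, diluted 1:10 in assay buffer (50 mM Tris, 150 mM NaCl, 5 mM MgCl2, 1 mM EDTA, pH 7.40). Incubated 180 min at ambient temperature with 50 pM 125I-CGRP and increasing test concentrations, then filtered on PEI-treated GF/B filters and gamma counted. Nonspecific binding defined with 1 μM human α-CGRP. IC50 from one-site nonlinear regression.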
# [3] = target: T1, Calcitonin gene-related peptide type 1 receptor; experiment: Antagonistic activity against calcitonin gene related peptide receptor determined by measuring the formation of cyclic AMP in SK-N-MC cells; type: functional, cell-based; conditions: read-out: pA2 (converted)
# Calcitonin gene-related peptide type 1 receptor (Rattus norvegicus, UniProt Q63118), sequence (Q63118 whole entry): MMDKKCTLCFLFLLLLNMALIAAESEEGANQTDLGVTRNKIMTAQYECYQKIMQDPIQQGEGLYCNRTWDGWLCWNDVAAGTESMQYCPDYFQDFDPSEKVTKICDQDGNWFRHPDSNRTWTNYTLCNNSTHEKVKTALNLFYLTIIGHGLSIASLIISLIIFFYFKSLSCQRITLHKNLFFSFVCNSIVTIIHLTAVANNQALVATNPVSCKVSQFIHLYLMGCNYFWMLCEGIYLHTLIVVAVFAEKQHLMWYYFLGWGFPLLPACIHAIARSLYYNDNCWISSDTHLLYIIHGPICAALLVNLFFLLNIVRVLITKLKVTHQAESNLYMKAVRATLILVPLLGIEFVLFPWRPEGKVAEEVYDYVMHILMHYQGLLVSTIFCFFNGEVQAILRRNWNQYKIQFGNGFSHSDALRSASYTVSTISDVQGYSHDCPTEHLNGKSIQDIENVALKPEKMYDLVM
# T1 sequence (Q16602 whole entry, one chain of several): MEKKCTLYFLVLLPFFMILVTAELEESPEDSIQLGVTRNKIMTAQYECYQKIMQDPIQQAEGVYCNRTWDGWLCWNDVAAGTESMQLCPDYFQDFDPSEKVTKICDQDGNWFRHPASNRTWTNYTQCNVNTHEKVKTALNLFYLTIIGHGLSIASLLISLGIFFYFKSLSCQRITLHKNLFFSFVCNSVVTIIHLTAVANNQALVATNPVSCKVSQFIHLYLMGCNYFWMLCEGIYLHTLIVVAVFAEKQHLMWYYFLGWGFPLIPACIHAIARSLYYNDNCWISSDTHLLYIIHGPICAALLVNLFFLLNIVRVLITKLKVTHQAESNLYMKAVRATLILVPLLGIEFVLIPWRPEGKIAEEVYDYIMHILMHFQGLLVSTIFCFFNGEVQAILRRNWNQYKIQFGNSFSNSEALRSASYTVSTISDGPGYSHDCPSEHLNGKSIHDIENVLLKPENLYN
IC50 [1] [nM],IC50 [2] [nM],Kb [3] [nM],SMILES
226,,,COc1ccccc1N1CCN(C(=O)N[C@@H](Cc2cc(Br)c(O)c(Br)c2)C(=O)N[C@H](CCCCN)C(=O)N2CCN(c3ccncc3)CC2)CC1
250,,,COc1ccccc1C1CCN(C(=O)N[C@@H](Cc2cc(Br)c(O)c(Br)c2)C(=O)N[C@H](CCCCN)C(=O)N2CCN(c3ccncc3)CC2)CC1
> 300000,,,NCCCC[C@@H](NC(=O)[C@H](Cc1cc(Br)c(N)c(Br)c1)NC(=O)CCCc1ccccc1)C(=O)N1CCN(c2ccccc2)CC1
> 300000,,,NCCCC[C@H](NC(=O)[C@@H](Cc1cc(Br)c(O)c(Br)c1)NC(=O)CCCc1ccccc1)C(=O)NCCc1ccccc1
> 300000,,,NCCCC[C@@H](NC(=O)[C@H](Cc1cc(Br)c(N)c(Br)c1)NC(=O)CCCc1ccccc1)C(=O)N1CCNCC1
196000,,,NCCCC[C@@H](NC(=O)[C@H](Cc1cc(Br)c(N)c(Br)c1)NC(=O)CCc1ccccc1)C(=O)NCCc1ccccc1
,6.4,,NCCCC[C@@H](NC(=O)[C@H](Cc1cc(Br)c(O)c(Br)c1)NC(=O)N1CCC(N2Cc3ccccc3NC2=O)CC1)C(=O)N1CCN(c2ccncc2)CC1
1000,,,COc1ccccc1CCNC(=O)N[C@@H](Cc1cc(Br)c(O)c(Br)c1)C(=O)N[C@H](CCCCN)C(=O)N1CCN(c2ccncc2)CC1
17000,,,NCCCC[C@@H](NC(=O)[C@H](Cc1cc(Br)c(O)c(Br)c1)NC(=O)CCCc1ccccc1)C(=O)NCCc1ccccc1
10300,,,NCCCC[C@@H](NC(=O)[C@H](Cc1cc(Br)c(N)c(Br)c1)NC(=O)CCCc1ccccc1)C(=O)N1CCN(c2ccncc2)CC1
44,,10,NCCCC[C@@H](NC(=O)[C@H](Cc1cc(Br)c(O)c(Br)c1)NC(=O)N1CCC(n2c(=O)oc3ccccc32)CC1)C(=O)N1CCN(c2ccncc2)CC1
13000,,,COc1ccccc1CCNC(=O)N[C@@H](Cc1cc(Br)c(O)c(Br)c1)C(=O)N[C@H](CCCCN)C(=O)NCCc1ccccc1
200,70500,126,COc1cccc(CCNC(=O)N[C@@H](Cc2cc(Br)c(O)c(Br)c2)C(=O)N[C@H](CCCCN)C(=O)N2CCN(c3ccncc3)CC2)c1
> 300000,,,NCCCC[C@H](NC(=O)[C@H](Cc1cc(Br)c(O)c(Br)c1)NC(=O)CCCc1ccccc1)C(=O)NCCc1ccccc1
> 300000,,,NCCCC[C@@H](NC(=O)[C@@H](Cc1cc(Br)c(O)c(Br)c1)NC(=O)CCCc1ccccc1)C(=O)NCCc1ccccc1
0.2,56.7,0.0794,NCCCC[C@@H](NC(=O)[C@H](Cc1cc(Br)c(O)c(Br)c1)NC(=O)N1CCC(n2c(O)nc3ccccc32)CC1)C(=O)N1CCN(c2ccncc2)CC1
0.05,,,NCCCC[C@@H](NC(=O)[C@H](Cc1cc(Br)c(O)c(Br)c1)NC(=O)N1CCC(n2cc(-c3ccccc3)[nH]c2=O)CC1)C(=O)N1CCN(c2ccncc2)CC1
50000,,,NCCCC[C@@H](NC(=O)[C@H](Cc1cc(Br)c(N)c(Br)c1)NC(=O)CCCc1ccccc1)C(=O)Nc1ccccc1
40000,,,NCCCC[C@@H](NC(=O)[C@H](Cc1cc(Br)c(N)c(Br)c1)NC(=O)CCCc1ccccc1)C(=O)NCCc1ccccc1

SMILES,IC50 [1] [nM],IC50 [2] [nM],Kb [3] [nM]
NCCCC[C@@H](NC(=O)[C@H](Cc1cc(Br)c(O)c(Br)c1)NC(=O)N1CCC(N(C(N)=O)c2ccccc2)CC1)C(=O)N1CCN(c2ccncc2)CC1,4.7,,0.794

# Reference: ChEMBL document CHEMBL1141083, “Development of human calcitonin gene-related peptide (CGRP) receptor antagonists. 1. Potent and selective small molecule CGRP antagonists. 1-[N2-[3,5-dibromo-N-[[4-(3,4-dihydro-2(1H)-oxoquinazolin-3-yl)-1-piperidinyl]carbonyl]-D-tyrosyl]-l-lysyl]-4-(4-pyridinyl)piperazine: the first CGRP antagonist …” (J Med Chem, 2005)
